Compound activity (PubChem BioAssay)
OX1R antag-1 = human HCRTR1 antagonism; O43613; CHO/OX1R cells, Fluo-8 calcium fluorescence, orexin A; inhibition, % at 5 µM; actives 0.43% (n = 330,000); AID 434989;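 active = inhibition above its plate's threshold, mean inhibition of all tested compounds on the plate plus 3 SD, cut at about 37% in these data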
GPR7 antag = antagonists of human GPR7 (neuropeptides B/W receptor 1); P48145; GPR7-expressing cells, fluorescence antagonist assay; inhibition, % at 4.4 µM; actives 1.1% (n = 290,000); in the data active = inhibition above about 16%, passing the limit was not always enough;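 also: cells stimulated with the agonist NPW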
GalR3 antagonist = antagonists of human GalR3 | O60755 | HEK293 GalR3-CNG cAMP membrane potential fluorescence; galR3 body fused to GalR1 C-terminus | inhibition, % at 3 µM | actives 0.44% (n = 360,000) | AID 651719;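 active = inhibition above the screen-wide average plus 3 SD, cut at about 13% in these data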;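 also: forskolin and galanin both at EC90 stimulate the cells; cAMP rise reported by CNG channel membrane potential dye signal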
Target sequence (O60755 1-299 limits assumed): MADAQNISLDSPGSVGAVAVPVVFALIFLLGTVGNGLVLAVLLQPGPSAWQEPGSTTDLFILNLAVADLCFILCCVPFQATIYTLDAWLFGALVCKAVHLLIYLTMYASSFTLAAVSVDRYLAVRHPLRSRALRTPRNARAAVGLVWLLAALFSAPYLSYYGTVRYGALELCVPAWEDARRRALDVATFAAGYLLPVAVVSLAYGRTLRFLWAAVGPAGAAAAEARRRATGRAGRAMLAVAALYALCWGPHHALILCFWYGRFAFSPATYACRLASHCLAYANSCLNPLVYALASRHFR
OX1R antag-2 = blocks the human orexin 1 receptor | inhibition, % at 6.6 µM | actives 1.8% (n = 330,000) | AID 485270 | OX1R-expressing cells, FRET antagonist read-out; in the data active = inhibition mostly above about 38%, no sharp cut-off; inactive = mostly below about 40%
CHO parental Ca = counter-screen for OX1R antagonists: effect in parental CHO cells | parental CHO-K1, ATP-induced calcium, Fluo-8 fluorescence | actives 0.63% (n = 330,000) | AID 463079 | inhibition, % at 5.6 µM;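 active = inhibition above that plate's mean sample inhibition plus 3 SD, cut at about 26% in these data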
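Material: parental CHO cells / Compound: single nominal dose of 5.6 µM per compound / Signal: Fluo-8 fluorescence / Replicates: singlicate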
GalR3 antag conf = confirmation of human galanin receptor 3 antagonists. shares compounds with GalR3 antagonist. HEK293 GalR3 CNG cAMP biosensor, membrane potential fluorescence; galR3 fused to GalR1 carboxy tail; challenged with forskolin and galanin at EC90. inhibition, % at 3 µM. actives 59% (n = 1,600);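 active = inhibition above the primary screen's cutoff, the mean inhibition of all screened compounds plus 3 SD, cut at about 13% in these data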
CNG parental = parental cell agonism counter-screen for GalR3 antagonists | shares compounds with GalR3 antagonist | HEK293-CNG parental cells, cAMP membrane potential fluorescence; normalised: DMSO wells 0%, forskolin wells 100% | activation, % at 3 µM | actives 10% (n = 1,600) | AID 652268; in the data active = activation above about 1.3%
Numbers stand for hits; n = inactive; x = not tested or not shown. Compounds with a hit are over-represented: about 3.1% of the library has one in this group of screens.

SMILES	OX1R antag-1	GPR7 antag	GalR3 antagonist	OX1R antag-2	CHO parental Ca	GalR3 antag conf	CNG parental
CCC(C)C(=O)Nn1c(C2CC2)nc2cc(OC)c(OC)cc2c1=O (stereo not drawn)	n	n	25	n	n	29	n
O=C(NC(Nc1nc2ccc([N+](=O)[O-])cc2s1)(C(F)(F)F)C(F)(F)F)c1cccnc1	n	n	52	59	n	85	n
COc1ccc(NC(=O)C(c2cc3ccccc3o2)n2c(=O)c(-c3cc4ccccc4[nH]3)nc3ccccc32)cc1 (stereo not drawn)	x	x	n	x	x	x	x
C[C@@H]1CCCCO[C@@H](CN(C)Cc2ccncc2)[C@@H](C)CN([C@H](C)CO)C(=O)c2cc(NC(=O)c3ccccc3)ccc2O1	x	x	n	x	x	x	x
Cc1nc2ccc(NC(=O)c3cc(S(=O)(=O)N(C)c4ccccc4)ccc3Cl)cc2s1	n	n	78	n	n	112	n
CC1Cc2cc(S(=O)(=O)N3CCCCC3C)ccc2N1C(=O)C1CCC1 (stereo not drawn)	n	n	n	n	n	x	x
O=C(NCC(F)(F)F)[C@H]1O[C@@H](n2ccc(=O)[nH]c2=O)[C@H](O)[C@@H]1O	x	x	n	x	x	x	x
COc1ccc(C(=O)NCCc2c[nH]c3ccccc23)cc1OC	n	n	n	n	n	x	x
COc1ccc(CN2C(=O)C(CC(=O)NCC3CCCCC3)CC(C(=O)N3CCOCC3)=C2C)cc1 (stereo not drawn)	x	x	n	x	x	x	x
CCOC(=O)C1(C)CCCN1C(=O)c1csnn1 (stereo not drawn)	x	x	n	x	x	x	x
C[C@H](CO)N1C[C@H](C)[C@@H](CN(C)S(=O)(=O)c2cn(C)cn2)Oc2ncc(Br)cc2C1=O	x	x	n	x	x	x	x
COc1cc2c(cc1OC)/C(=C/C(=O)c1cccc([N+](=O)[O-])c1)NCC2	n	n	n	n	n	x	x
C[C@H]1CN(S(=O)(=O)C(C)(C)C)[C@H](CCO)/C1=C\CCO	x	x	n	x	x	x	x
CCSc1nnc(Cn2c(=O)sc3ccccc32)n1C	n	n	x	n	n	n	n
COCCNC(=O)C/C(C)=N/NC(=O)C(=O)NC1CCCCC1	n	n	12.7	n	n	n	n
Cc1ccc(Oc2c(F)c(F)nc(N3CCCC3)c2F)cc1	n	n	n	n	n	x	x
CCOc1ccccc1NC(=O)CCN(c1ccc(C)cc1)S(=O)(=O)c1ccccc1	n	n	n	n	n	x	x
Cc1ccccc1CCNC(=O)c1ccc(Cl)c(S(=O)(=O)N2CC(C)OC(C)C2)c1 (stereo not drawn)	n	x	107	n	n	92	n
CCOc1ccccc1Nc1cc2n(c(=O)n1)CCc1cc(OC)c(OC)cc1-2	n	n	53	n	n	67	n
CCCCC[C@@H](/C=C/C1C(=O)C=C[C@H]1C/C=C\CCCC(=O)O)OC(C)=O (stereo partly drawn)	x	x	100	x	x	98	n
O=[N+]([O-])c1c(NCCO)cc(N2CCN(Cc3ccc4c(c3)OCO4)CC2)c2nonc12	n	n	n	n	n	x	x
COc1cc(-c2nn3c(C4CCCCC4)nnc3s2)cc(OC)c1OC	n	n	18	n	n	n	n
CCCCCCCCN1C(=O)[C@H](CC(=O)NCCCC)C[C@@]2(C(=O)OC)CCCCC=C12	x	x	n	x	x	x	x
COc1cccc(C2=NOC(C(=O)NCC3CCCO3)C2)c1 (stereo not drawn)	n	n	35.1	n	n	n	n
COc1ccc(NC(=O)C2(C)CCN2C)cc1OC (stereo not drawn)	x	x	n	x	x	x	x
SMILES	OX1R antag-1	GPR7 antag	GalR3 antagonist	OX1R antag-2	CHO parental Ca	GalR3 antag conf	CNG parental
COc1cc2c(cc1OC)/C(=C/C(=O)c1ccc(OC)c([N+](=O)[O-])c1)NCC2	x	n	18.6	x	x	24.9	n
COc1cc(C(=O)Nc2cccc(S(=O)(=O)NCc3ccco3)c2)cc(OC)c1OC	n	x	n	n	n	x	x
CCOC(=O)C1=C(C)NC2=C(C(=O)c3ccccc32)C1c1ccc(O)cc1 (stereo not drawn)	n	n	20.3	n	n	n	n
COc1ccc(CN2CCC(CO)(Cc3cccc(C(F)(F)F)c3)CC2)cc1Cn1cccn1	n	n	16	n	n	n	3.9
CCCNC(=O)Cn1nc(-c2ccccc2OC)ccc1=O	x	x	n	x	x	x	x
CCN(CC)S(=O)(=O)c1ccc(Cl)c(NC(=O)COC(=O)c2cccn2C)c1	n	n	64.9	n	n	n	n
CCN(CC(=O)Nc1c(F)cccc1F)C(=O)c1cccn1C	x	x	n	x	x	x	x
Cc1nnc(SCc2nc3scc(-c4ccccc4)c3c(=O)[nH]2)s1	n	n	14	n	n	n	n
